Test results taken from ChEMBL document CHEMBL4689842, “EUbOPEN Chemogenomics Library wave 1” (2021).
Values joined by “and” are separate entries in the source; they are usually repeats but may differ in a detail not shown here. Equal entries are not always repeated.

Tested on: U2OS
Assay: Multiplex assay against U2OS
Format: toxicity, cell-based
Details: human
Procedure, shortened: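 At seeding, live cells were stained with Hoechst33342, BioTracker Green Microtubule Cytoskeleton Dye, MitoTracker Red and Annexin V Alexa Fluor 680. After compound addition they were imaged on a CQ1 microscope at 37°C and 5% CO2, and CellPathfinder machine-learning gating sorted them into Hoechst high-intensity objects or normal cells, with normal cells further split into healthy, pyknosed or fragmented nuclei and pyknosed cells into mitotic or apoptotic. Tubulin, mitochondrial-mass and membrane-permeability phenotypes are given as per cents of cells with healthy nuclei.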

[1] = 12 h, 1 µM, compound concentration 1 uM, replicate 1
[2] = 12 h, 1 µM, compound concentration 1 uM, replicate 2
[3] = 12 h, 10 µM, compound concentration 10 uM, replicate 1
[4] = 12 h, 10 µM, compound concentration 10 uM, replicate 2
[5] = 24 h, 1 µM, compound concentration 1 uM, replicate 1
[6] = 24 h, 1 µM, compound concentration 1 uM, replicate 2
[7] = 24 h, 10 µM, compound concentration 10 uM, replicate 1
[8] = 24 h, 10 µM, compound concentration 10 uM, replicate 2
[9] = 48 h, 1 µM, compound concentration 1 uM, replicate 1
[10] = 48 h, 1 µM, compound concentration 1 uM, replicate 2
[11] = 48 h, 10 µM, compound concentration 10 uM, replicate 1
[12] = 48 h, 10 µM, compound concentration 10 uM, replicate 2

CC(C)(C)NC[C@H](O)COc1nsnc1N1CCOCC1 [TIMOLOL]
Population Apoptotic (%) [1]: 77% | Population Fragmented Nuclei (%) [1]: 12% | Population Healthy Nuclei (%) [1]: 80% | Population Hoechst High Intensity Objects (%) [1]: 7% | Population Membrane Permeable-Phenotype (%) [1]: 4% | Population Mitochondria Different-Phenotype (%) [1]: 9% | Population Mitotic Cells (%) [1]: 22% | Population Pyknosed Nuclei (%) [1]: 7% | Population Tubulin-Different-Phenotype (%) [1]: 8% | Population Apoptotic (%) [2]: 100% | Population Fragmented Nuclei (%) [2]: 5% | Population Healthy Nuclei (%) [2]: 88% | Population Hoechst High Intensity Objects (%) [2]: 8% | Population Membrane Permeable-Phenotype (%) [2]: 8% | Population Mitochondria Different-Phenotype (%) [2]: 11% | Population Mitotic Cells (%) [2]: 0% | Population Normal (%) [2]: 92% | Population Pyknosed Nuclei (%) [2]: 5% | Population Tubulin-Different-Phenotype (%) [2]: 18% | Population Apoptotic (%) [3]: 30% | Population Fragmented Nuclei (%) [3]: 8% | Population Healthy Nuclei (%) [3]: 77% | Population Hoechst High Intensity Objects (%) [3]: 6% | Population Membrane Permeable-Phenotype (%) [3]: 6% | Population Mitochondria Different-Phenotype (%) [3]: 8% | Population Mitotic Cells (%) [3]: 69% | Population Normal (%) [3]: 93% | Population Pyknosed Nuclei (%) [3]: 14% | Population Tubulin-Different-Phenotype (%) [3]: 8% | Population Apoptotic (%) [4]: 33% | Population Healthy Nuclei (%) [4]: 79% | Population Hoechst High Intensity Objects (%) [4]: 3% | Population Membrane Permeable-Phenotype (%) [4]: 4% | Population Mitochondria Different-Phenotype (%) [4]: 7% | Population Mitotic Cells (%) [4]: 66% | Population Normal (%) [4]: 96% | Population Pyknosed Nuclei (%) [4]: 11% | Population Tubulin-Different-Phenotype (%) [4]: 4% | Population Apoptotic (%) [5]: 63% | Population Fragmented Nuclei (%) [5]: 10% | Population Healthy Nuclei (%) [5]: 82% | Population Hoechst High Intensity Objects (%) [5]: 4% | Population Mitochondria Different-Phenotype (%) [5]: 7% | Population Mitotic Cells (%) [5]: 36% | Population Normal (%) [5]: 95% | Population Tubulin-Different-Phenotype (%) [5]: 12% | Population Apoptotic (%) [6]: 50% | Population Fragmented Nuclei (%) [6]: 11% | Population Healthy Nuclei (%) [6]: 81% | Population Hoechst High Intensity Objects (%) [6]: 5% | Population Membrane Permeable-Phenotype (%) [6]: 2% | Population Mitochondria Different-Phenotype (%) [6]: 18% | Population Mitotic Cells (%) [6]: 50% | Population Normal (%) [6]: 94% | Population Pyknosed Nuclei (%) [6]: 6% | Population Tubulin-Different-Phenotype (%) [6]: 21% | Population Apoptotic (%) [7]: 20% | Population Fragmented Nuclei (%) [7]: 7% | Population Healthy Nuclei (%) [7]: 85% | Population Hoechst High Intensity Objects (%) [7]: 5% | Population Membrane Permeable-Phenotype (%) [7]: 5% | Population Mitochondria Different-Phenotype (%) [7]: 2% | Population Mitotic Cells (%) [7]: 80% | Population Normal (%) [7]: 94% | Population Pyknosed Nuclei (%) [7]: 6% | Population Tubulin-Different-Phenotype (%) [7]: 5% | Population Apoptotic (%) [8]: 41% | Population Healthy Nuclei (%) [8]: 81% | Population Hoechst High Intensity Objects (%) [8]: 2% | Population Membrane Permeable-Phenotype (%) [8]: 3% | Population Mitochondria Different-Phenotype (%) [8]: 5% | Population Mitotic Cells (%) [8]: 58% | Population Normal (%) [8]: 97% | Population Pyknosed Nuclei (%) [8]: 11% | Population Tubulin-Different-Phenotype (%) [8]: 4% | Population Apoptotic (%) [9]: 23% | Population Membrane Permeable-Phenotype (%) [9]: 1% | Population Mitochondria Different-Phenotype (%) [9]: 12% | Population Mitotic Cells (%) [9]: 76% | Population Tubulin-Different-Phenotype (%) [9]: 5% | Population Apoptotic (%) [10]: 42% | Population Fragmented Nuclei (%) [10]: 5% | Population Healthy Nuclei (%) [10]: 88% | Population Hoechst High Intensity Objects (%) [10]: 1% | Population Membrane Permeable-Phenotype (%) [10]: 13% | Population Mitochondria Different-Phenotype (%) [10]: 17% | Population Mitotic Cells (%) [10]: 57% | Population Normal (%) [10]: 98% | Population Pyknosed Nuclei (%) [10]: 5% | Population Tubulin-Different-Phenotype (%) [10]: 21% | Population Apoptotic (%) [11]: 46% | Population Fragmented Nuclei (%) [11]: 1% | Population Healthy Nuclei (%) [11]: 93% | Population Hoechst High Intensity Objects (%) [11]: 2% | Population Membrane Permeable-Phenotype (%) [11]: 1% | Population Mitochondria Different-Phenotype (%) [11]: 9% | Population Mitotic Cells (%) [11]: 53% | Population Normal (%) [11]: 97% | Population Tubulin-Different-Phenotype (%) [11]: 6% | Population Apoptotic (%) [12]: 27% | Population Fragmented Nuclei (%) [12]: 3% | Population Healthy Nuclei (%) [12]: 91% | Population Hoechst High Intensity Objects (%) [12]: 1% | Population Membrane Permeable-Phenotype (%) [12]: 4% | Population Mitochondria Different-Phenotype (%) [12]: 10% | Population Mitotic Cells (%) [12]: 72% | Population Normal (%) [12]: 98% | Population Pyknosed Nuclei (%) [12]: 4% | Population Tubulin-Different-Phenotype (%) [12]: 13%

CCC1=C[C@@H]2C[N@](C1)Cc1c([nH]c3ccccc13)[C@@](C(=O)OC)(c1cc3c(cc1OC)N(C)[C@H]1[C@@](O)(C(=O)OC)[C@H](OC(C)=O)[C@]4(CC)C=CCN5CC[C@]31[C@@H]54)C2.O=C(O)C(O)C(O)C(=O)O.O=C(O)C(O)C(O)C(=O)O [VINORELBINE TARTRATE]
Population Apoptotic (%) [1]: 55% and 29% | Population Fragmented Nuclei (%) [1]: 14% and 9% | Population Healthy Nuclei (%) [1]: 59% and 76% | Population Mitochondria Different-Phenotype (%) [1]: 34% and 22% | Population Mitotic Cells (%) [1]: 44% and 70% | Population Normal (%) [1]: 97% and 92% | Population Pyknosed Nuclei (%) [1]: 25% and 14% | Population Tubulin-Different-Phenotype (%) [1]: 26% | Population Fragmented Nuclei (%) [2]: 22% | Population Healthy Nuclei (%) [2]: 50% and 69% | Population Hoechst High Intensity Objects (%) [2]: 16% and 20% | Population Mitochondria Different-Phenotype (%) [2]: 30% | Population Mitotic Cells (%) [2]: 36% and 80% | Population Normal (%) [2]: 83% and 79% | Population Pyknosed Nuclei (%) [2]: 27% and 16% | Population Tubulin-Different-Phenotype (%) [2]: 45% and 34% | Population Apoptotic (%) [3]: 53% and 34% | Population Fragmented Nuclei (%) [3]: 14% and 8% | Population Healthy Nuclei (%) [3]: 74% and 76% | Population Hoechst High Intensity Objects (%) [3]: 6% and 8% | Population Mitochondria Different-Phenotype (%) [3]: 35% and 24% | Population Mitotic Cells (%) [3]: 46% and 65% | Population Normal (%) [3]: 93% and 91% | Population Pyknosed Nuclei (%) [3]: 11% and 14% | Population Tubulin-Different-Phenotype (%) [3]: 20% and 18% | Total Cell Count [3]: 168 and 185 | Population Fragmented Nuclei (%) [4]: 12% and 11% | Population Healthy Nuclei (%) [4]: 58% and 67% | Population Hoechst High Intensity Objects (%) [4]: 13% and 18% | Population Membrane Permeable-Phenotype (%) [4]: 56% and 20% | Population Mitochondria Different-Phenotype (%) [4]: 45% and 18% | Population Mitotic Cells (%) [4]: 40% and 82% | Population Normal (%) [4]: 86% and 81% | Population Pyknosed Nuclei (%) [4]: 29% and 21% | Population Tubulin-Different-Phenotype (%) [4]: 45% | Total Cell Count [4]: 132 and 78 | Population Apoptotic (%) [5]: 35% and 65% | Population Fragmented Nuclei (%) [5]: 20% and 14% | Population Healthy Nuclei (%) [5]: 49% and 56% | Population Hoechst High Intensity Objects (%) [5]: 1% and 3% | Population Membrane Permeable-Phenotype (%) [5]: 21% and 52% | Population Mitochondria Different-Phenotype (%) [5]: 26% and 37% | Population Mitotic Cells (%) [5]: 64% and 34% | Population Normal (%) [5]: 98% and 96% | Population Pyknosed Nuclei (%) [5]: 30% and 28% | Population Tubulin-Different-Phenotype (%) [5]: 41% and 34% | Population Apoptotic (%) [6]: 61% | Population Fragmented Nuclei (%) [6]: 30% and 22% | Population Healthy Nuclei (%) [6]: 36% and 59% | Population Hoechst High Intensity Objects (%) [6]: 11% and 15% | Population Membrane Permeable-Phenotype (%) [6]: 60% and 22% | Population Mitochondria Different-Phenotype (%) [6]: 40% | Population Mitotic Cells (%) [6]: 38% | Population Normal (%) [6]: 88% and 84% | Population Pyknosed Nuclei (%) [6]: 33% and 18% | Population Tubulin-Different-Phenotype (%) [6]: 62% and 31% | Population Apoptotic (%) [7]: 63% and 43% | Population Fragmented Nuclei (%) [7]: 18% and 14% | Population Healthy Nuclei (%) [7]: 55% | Population Hoechst High Intensity Objects (%) [7]: 7% and 4% | Population Membrane Permeable-Phenotype (%) [7]: 55% | Population Mitochondria Different-Phenotype (%) [7]: 29% and 33% | Population Mitotic Cells (%) [7]: 36% and 56% | Population Normal (%) [7]: 92% and 95% | Population Pyknosed Nuclei (%) [7]: 25% and 30% | Population Tubulin-Different-Phenotype (%) [7]: 29% and 34% | Total Cell Count [7]: 176 and 207 | Population Apoptotic (%) [8]: 82% and 47% | Population Fragmented Nuclei (%) [8]: 21% and 17% | Population Healthy Nuclei (%) [8]: 43% | Population Hoechst High Intensity Objects (%) [8]: 9% and 14% | Population Mitochondria Different-Phenotype (%) [8]: 43% and 22% | Population Normal (%) [8]: 90% and 85% | Population Pyknosed Nuclei (%) [8]: 34% and 26% | Population Tubulin-Different-Phenotype (%) [8]: 38% and 22% | Total Cell Count [8]: 147 and 90
